Data as given in ChEMBL document CHEMBL4270530, “Surmounting the resistance against EGFR inhibitors through the development of thieno[2,3-d]pyrimidine-based dual EGFR/HER2 inhibitors” (Eur J Med Chem, 2018).
Active and inactive are the calls of the source. No cut-off for these calls is given here.

Experiments:
[1] = test system: A-431; experiment: Cytotoxicity against human A431 cells over expressing EGFR assessed as reduction in cell viability after 72 hrs by sulforhodamine B assay; assay type: functional, cell-based; conditions: A-431, 72 h
Outline: (§1)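 Cells seeded and grown 24 h, then exposed to 0.1% DMSO vehicle or 0.3125-20 μM compound for 72 h. Fixed with ice-cold 50% TCA (1 h, 4 °C), stained with 0.4% SRB 30 min at room temperature, dye solubilized in 10 mM tris base pH 10.5, OD read at 560 nm. Survival fraction = OD treated/OD vehicle; IC50 from triplicates of at least two independent experiments, mean ± SD.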

[2] = test system: MDA-MB-361; experiment: Cytotoxicity against human MDA-MB-361 cells over expressing HER2 assessed as reduction in cell viability after 72 hrs by sulforhodamine B assay; assay type: functional, cell-based; conditions: MDA-MB-361, 72 h; outline: as §1
[3] = target: T1, Epidermal growth factor receptor (Homo sapiens, UniProt P00533); experiment: Inhibition of recombinant human C-terminal His-tagged/N-terminal GST-tagged EGFR (668 to 1210 residues) expressed in baculovirus infected Sf9 cells using Poly-(Glu, Tyr) as substrate measured after 45 minutes by Kinase-Glo luminescent assay
T1 sequence (P00533 whole entry, the tested form may be a part): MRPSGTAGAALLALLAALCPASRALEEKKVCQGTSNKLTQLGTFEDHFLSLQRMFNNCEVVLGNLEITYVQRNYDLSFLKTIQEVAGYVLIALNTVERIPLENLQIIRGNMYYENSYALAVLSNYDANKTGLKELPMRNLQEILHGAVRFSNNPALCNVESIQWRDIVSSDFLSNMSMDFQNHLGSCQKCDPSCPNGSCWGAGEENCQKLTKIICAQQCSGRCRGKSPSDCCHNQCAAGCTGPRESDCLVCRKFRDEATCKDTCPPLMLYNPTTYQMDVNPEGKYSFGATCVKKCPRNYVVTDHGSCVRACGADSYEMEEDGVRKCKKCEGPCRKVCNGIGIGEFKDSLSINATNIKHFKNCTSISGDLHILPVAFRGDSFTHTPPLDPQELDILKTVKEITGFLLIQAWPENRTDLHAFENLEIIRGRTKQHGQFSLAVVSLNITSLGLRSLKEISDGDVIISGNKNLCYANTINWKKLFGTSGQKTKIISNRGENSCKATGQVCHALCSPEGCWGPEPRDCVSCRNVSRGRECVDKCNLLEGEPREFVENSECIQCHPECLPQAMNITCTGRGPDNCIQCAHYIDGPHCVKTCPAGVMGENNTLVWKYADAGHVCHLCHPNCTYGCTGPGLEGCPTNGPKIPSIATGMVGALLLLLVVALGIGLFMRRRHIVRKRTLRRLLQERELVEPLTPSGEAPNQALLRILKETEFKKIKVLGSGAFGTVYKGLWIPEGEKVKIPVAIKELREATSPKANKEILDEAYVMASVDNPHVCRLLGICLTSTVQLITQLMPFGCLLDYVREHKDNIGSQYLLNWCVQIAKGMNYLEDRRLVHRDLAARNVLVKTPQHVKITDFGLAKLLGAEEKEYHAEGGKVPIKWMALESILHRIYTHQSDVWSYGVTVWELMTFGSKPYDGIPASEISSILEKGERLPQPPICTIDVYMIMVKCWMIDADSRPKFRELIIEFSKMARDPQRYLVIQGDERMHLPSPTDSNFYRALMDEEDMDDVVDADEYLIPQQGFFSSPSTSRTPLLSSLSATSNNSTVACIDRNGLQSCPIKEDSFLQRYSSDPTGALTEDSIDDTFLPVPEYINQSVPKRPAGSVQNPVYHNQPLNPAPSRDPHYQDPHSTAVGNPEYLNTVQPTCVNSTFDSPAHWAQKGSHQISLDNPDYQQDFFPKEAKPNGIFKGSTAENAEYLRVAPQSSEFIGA

[4] = target: T2, Receptor tyrosine-protein kinase erbB-2 (Homo sapiens, UniProt P04626); experiment: Inhibition of recombinant human N-terminal GST-tagged HER2 (679 to 1255 residues) expressed in baculovirus infected Sf9 cells using Poly-(Glu, Tyr) as substrate measured after 45 minutes by Kinase-Glo luminescent assay
T2 sequence (P04626 whole entry, the tested form may be a part): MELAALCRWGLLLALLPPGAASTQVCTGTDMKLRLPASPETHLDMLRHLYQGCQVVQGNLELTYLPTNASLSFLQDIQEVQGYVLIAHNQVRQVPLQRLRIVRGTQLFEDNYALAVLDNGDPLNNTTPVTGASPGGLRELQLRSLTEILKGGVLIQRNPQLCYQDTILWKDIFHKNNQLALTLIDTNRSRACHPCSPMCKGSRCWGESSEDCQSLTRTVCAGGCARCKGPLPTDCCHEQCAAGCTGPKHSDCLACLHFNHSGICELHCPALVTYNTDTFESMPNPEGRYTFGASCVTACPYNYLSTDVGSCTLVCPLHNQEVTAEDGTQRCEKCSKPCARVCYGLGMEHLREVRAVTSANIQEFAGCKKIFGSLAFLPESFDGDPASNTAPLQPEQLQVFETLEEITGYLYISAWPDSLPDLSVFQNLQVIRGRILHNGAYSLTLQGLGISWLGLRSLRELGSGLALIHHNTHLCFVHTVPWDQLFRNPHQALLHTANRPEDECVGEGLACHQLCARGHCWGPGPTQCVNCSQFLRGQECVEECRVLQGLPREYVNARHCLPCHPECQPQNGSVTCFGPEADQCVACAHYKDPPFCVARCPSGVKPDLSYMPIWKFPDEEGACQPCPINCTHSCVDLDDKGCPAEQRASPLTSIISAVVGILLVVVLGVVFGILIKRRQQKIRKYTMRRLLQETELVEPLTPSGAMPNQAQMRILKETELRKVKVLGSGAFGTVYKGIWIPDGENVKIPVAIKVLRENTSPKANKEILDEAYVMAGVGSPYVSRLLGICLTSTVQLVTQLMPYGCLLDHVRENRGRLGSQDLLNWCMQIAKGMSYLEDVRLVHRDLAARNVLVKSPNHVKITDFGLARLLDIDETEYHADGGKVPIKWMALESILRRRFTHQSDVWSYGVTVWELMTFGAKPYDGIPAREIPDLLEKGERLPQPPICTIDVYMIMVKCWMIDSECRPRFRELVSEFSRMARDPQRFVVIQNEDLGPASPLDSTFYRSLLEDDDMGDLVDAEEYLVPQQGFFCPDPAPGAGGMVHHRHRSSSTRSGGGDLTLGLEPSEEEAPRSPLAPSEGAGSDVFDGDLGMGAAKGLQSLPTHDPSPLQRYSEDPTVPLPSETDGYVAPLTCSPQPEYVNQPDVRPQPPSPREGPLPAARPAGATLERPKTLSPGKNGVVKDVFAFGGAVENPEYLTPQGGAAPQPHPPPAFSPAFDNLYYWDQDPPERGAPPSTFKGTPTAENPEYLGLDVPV

[5] = target: T2, Receptor tyrosine-protein kinase erbB-2; experiment: Inhibition of HER2 signalling in HER2 over-expressing human SKBR3 cells assessed as reduction in S6 phosphorylation at S235/236 residue at 2.5 to 10 uM after 72 hrs by Western blot analysis
Outline: (§2)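 SKBr3 cells (DMEM, 10% FBS) treated 72 h at indicated concentrations. HEPES-buffer lysates on 12% SDS-PAGE, nitrocellulose transfer, 5% milk/TBST block, immunoblotted for AKT/mTOR/S6 with HRP secondary and chemiluminescence; β-actin loading control.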

[6] = test system: SK-BR-3; experiment: Cytotoxicity against human SKBR3 cells over expressing HER2 assessed as reduction in cell viability after 72 hrs by sulforhodamine B assay; assay type: functional, cell-based; conditions: SK-BR-3, 72 h; outline: as §1
[7] = target: T2, Receptor tyrosine-protein kinase erbB-2; experiment: Inhibition of HER2 signalling in HER2 over-expressing human SKBR3 cells assessed as reduction in AKT phosphorylation at S473 residue at 2.5 to 10 uM after 72 hrs by Western blot analysis; outline: as §2
[8] = test system: NCI-H1975; experiment: Cytotoxicity against human NCI-H1975 cells harboring EGFR T790M mutant assessed as reduction in cell viability after 72 hrs by sulforhodamine B assay; assay type: functional, cell-based; conditions: NCI-H1975, 72 h; outline: as §1
[9] = target: T2, Receptor tyrosine-protein kinase erbB-2; experiment: Inhibition of HER2 signalling in HER2 over-expressing human SKBR3 cells assessed as reduction in mTOR phosphorylation at S2448 residue at 2.5 to 10 uM after 72 hrs by Western blot analysis; outline: as §2
[10] = target: T1, Epidermal growth factor receptor; experiment: Inhibition of EGF-induced EGFR phosphorylation at Y1068 residues in EGFR over-expressing human A431 cells pretreated for 3 hrs followed by EGF-stimulation and measured after 10 mins by Western blot analysis
Outline: (§3)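 Overnight serum-starved A431 cells given indicated concentrations for 3 h, then 50 ng/ml EGF for 10 min. HEPES-buffer lysates resolved on 12% SDS-PAGE, transferred to nitrocellulose, blocked in 5% milk/TBST, probed with primary and HRP secondary antibodies, chemiluminescence read-out.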

[11] = target: T1, Epidermal growth factor receptor; experiment: Inhibition of EGF-induced EGFR signalling in EGFR over-expressing human A431 cells assessed as reduction in AKT phosphorylation at S473 residue at 5 to 20 uM pretreated for 3 hrs followed by EGF-stimulation and measured after 10 mins by Western blot analysis; outline: as §3
[12] = target: T1, Epidermal growth factor receptor; experiment: Inhibition of EGF-induced EGFR signalling in EGFR over-expressing human A431 cells assessed as reduction in ribosomal S6 phosphorylation at S235/236 residue at 5 to 20 uM pretreated for 3 hrs followed by EGF-stimulation and measured after 10 mins by Western blot analysis; outline: as §3
[13] = target: T1, Epidermal growth factor receptor; experiment: Inhibition of EGF-induced EGFR signalling in EGFR over-expressing human A431 cells assessed as reduction in p70S6K phosphorylation at T389 residue at 5 to 20 uM pretreated for 3 hrs followed by EGF-stimulation and measured after 10 mins by Western blot analysis; outline: as §3
[14] = test system: Epidermal growth factor receptor (Homo sapiens), P00533 [T790M]; experiment: Inhibition of EGFR T790M mutant in human NCI-H1975 cells assessed as reduction in AKT phosphorylation at S473 residue after 72 hrs by Western blot analysis; assay type: cell-based
Sequence of Epidermal growth factor receptor (Homo sapiens), P00533 [T790M] (P00533 whole entry T790M): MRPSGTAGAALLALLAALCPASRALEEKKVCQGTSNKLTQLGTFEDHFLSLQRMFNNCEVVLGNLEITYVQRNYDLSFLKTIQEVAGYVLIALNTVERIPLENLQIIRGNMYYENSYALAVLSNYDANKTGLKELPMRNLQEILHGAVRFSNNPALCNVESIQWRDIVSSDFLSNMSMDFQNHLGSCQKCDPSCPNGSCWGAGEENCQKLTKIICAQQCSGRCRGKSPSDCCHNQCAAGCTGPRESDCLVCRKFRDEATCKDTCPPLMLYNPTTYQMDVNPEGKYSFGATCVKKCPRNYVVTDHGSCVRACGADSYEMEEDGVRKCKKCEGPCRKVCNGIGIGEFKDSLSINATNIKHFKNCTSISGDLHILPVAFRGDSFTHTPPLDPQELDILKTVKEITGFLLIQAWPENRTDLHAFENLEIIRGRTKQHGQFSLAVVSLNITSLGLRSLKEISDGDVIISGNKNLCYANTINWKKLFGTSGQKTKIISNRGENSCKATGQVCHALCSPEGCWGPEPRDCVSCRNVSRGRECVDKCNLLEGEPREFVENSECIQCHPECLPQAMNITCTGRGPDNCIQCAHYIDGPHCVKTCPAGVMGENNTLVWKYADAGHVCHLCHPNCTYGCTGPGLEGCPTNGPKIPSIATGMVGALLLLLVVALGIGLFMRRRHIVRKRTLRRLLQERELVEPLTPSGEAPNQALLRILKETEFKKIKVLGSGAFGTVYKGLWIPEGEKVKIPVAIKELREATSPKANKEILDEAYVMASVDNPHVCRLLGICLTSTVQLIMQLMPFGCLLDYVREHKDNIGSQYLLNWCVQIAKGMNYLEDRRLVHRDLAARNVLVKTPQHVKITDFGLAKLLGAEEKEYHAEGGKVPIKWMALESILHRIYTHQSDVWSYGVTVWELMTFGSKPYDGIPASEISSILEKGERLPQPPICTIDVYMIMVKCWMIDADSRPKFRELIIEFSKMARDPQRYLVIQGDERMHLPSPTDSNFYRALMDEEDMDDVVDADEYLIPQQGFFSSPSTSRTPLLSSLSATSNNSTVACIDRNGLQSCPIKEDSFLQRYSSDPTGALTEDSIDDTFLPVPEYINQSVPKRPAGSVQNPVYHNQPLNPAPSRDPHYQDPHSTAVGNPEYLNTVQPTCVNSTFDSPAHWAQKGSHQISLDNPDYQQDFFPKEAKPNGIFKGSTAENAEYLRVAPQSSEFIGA
Outline: (§4)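 Unstimulated NCI-H1975 cells exposed to indicated concentrations for 72 h. Lysates in HEPES buffer run on 12% SDS-PAGE, blotted to nitrocellulose and probed for AKT/S6K/S6 signalling with chemiluminescent detection; β-actin loading control.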

[15] = test system: Epidermal growth factor receptor (Homo sapiens), P00533 [T790M]; experiment: Inhibition of EGF-induced EGFR T790M mutant in human NCI-H1975 cells assessed as reduction in ribosomal S6 phosphorylation at S235/236 residue at 2.5 to 10 uM pretreated for 2.5 hrs followed by EGF-stimulation and measured after 10 mins by Western blot analysis; assay type: cell-based
Outline: (§5)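 Serum-starved overnight NCI-H1975 cells preincubated 2.5 h with compound, then stimulated with 50 ng/ml EGF for 10 min. Lysed in HEPES buffer, protein quantified, 12% SDS-PAGE, nitrocellulose transfer, milk blocking, HRP secondary, chemiluminescent detection.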

[16] = target: T1, Epidermal growth factor receptor; experiment: Inhibition of EGF-induced EGFR signalling in EGFR over-expressing human A431 cells assessed as reduction in ribosomal S6 phosphorylation at S235/236 residue at 2.5 to 10 uM pretreated for 3 hrs followed by EGF-stimulation and measured after 10 mins by Western blot analysis; outline: as §3
[17] = test system: NCI-H1975; experiment: Induction of apoptosis in human NCI-H1975 cells harboring EGFR T790M mutant assessed as increase in apoptotic cells at 2.5 to 10 uM after 72 hrs by Annexin-V-FITC/propidium iodide staining based flow cytometry; assay type: functional, cell-based
[18] = test system: MDA-MB-361; experiment: Induction of apoptosis in human MDA-MB-361 cells after 24 hrs by Annexin-V-FITC/propidium iodide staining based flow cytometry; assay type: functional, cell-based
[19] = target: T1, Epidermal growth factor receptor; experiment: Inhibition of EGF-induced EGFR signalling in EGFR over-expressing human A431 cells assessed as reduction in AKT phosphorylation at S473 residue at 2.5 to 10 uM pretreated for 3 hrs followed by EGF-stimulation and measured after 10 mins by Western blot analysis; outline: as §3
[20] = test system: Epidermal growth factor receptor (Homo sapiens), P00533 [T790M]; experiment: Inhibition of EGF-induced EGFR T790M mutant in human NCI-H1975 cells assessed as reduction in AKT phosphorylation at S473 residue at 2.5 to 10 uM pretreated for 2.5 hrs followed by EGF-stimulation and measured after 10 mins by Western blot analysis; assay type: cell-based; outline: as §5
[21] = test system: NCI-H1975; experiment: Induction of apoptosis in human NCI-H1975 cells harboring EGFR T790M mutant assessed as increase in necrotic cells at 2.5 to 10 uM after 72 hrs by Annexin-V-FITC/propidium iodide staining based flow cytometry; assay type: functional, cell-based
Outline: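 NCI-H1975 cells grown in RPMI-1640 with 2 mM L-glutamine and 10% FBS, exposed 72 h to indicated concentrations. Harvested, ethanol-fixed on ice, PI-stained overnight at 4 °C. Flow cytometry on 20 000 cells/sample gave percent live, early apoptotic and late apoptotic/necrotic cells.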

[22] = test system: Epidermal growth factor receptor (Homo sapiens), P00533 [T790M]; experiment: Inhibition of EGFR T790M mutant in human NCI-H1975 cells assessed as reduction in p70S6K phosphorylation at T389 residue after 72 hrs by Western blot analysis; assay type: cell-based; outline: as §4
[23] = target: T1, Epidermal growth factor receptor; experiment: Inhibition of EGF-induced EGFR signalling in EGFR over-expressing human A431 cells assessed as reduction in p70S6K phosphorylation at T389 residue at 2.5 to 10 uM pretreated for 3 hrs followed by EGF-stimulation and measured after 10 mins by Western blot analysis; outline: as §3
[24] = test system: Epidermal growth factor receptor (Homo sapiens), P00533 [T790M]; experiment: Inhibition of EGF-induced EGFR T790M mutant in human NCI-H1975 cells assessed as reduction in p70S6K phosphorylation at T389 residue at 2.5 to 10 uM pretreated for 2.5 hrs followed by EGF-stimulation and measured after 10 mins by Western blot analysis; assay type: cell-based; outline: as §5
[25] = test system: Epidermal growth factor receptor (Homo sapiens), P00533 [T790M]; experiment: Inhibition of EGFR T790M mutant in human NCI-H1975 cells assessed as reduction in ribosomal S6 phosphorylation at S235/236 residue after 72 hrs by Western blot analysis; assay type: cell-based; outline: as §4
[26] = test system: Epidermal growth factor receptor (Homo sapiens), P00533 [T790M]; experiment: Inhibition of EGF-induced EGFR T790M mutant phosphorylation in human NCI-H1975 cells at 2.5 to 10 uM pretreated for 2.5 hrs followed by EGF-stimulation and measured after 10 mins by Western blot analysis; assay type: cell-based; outline: as §5

IC50 [3] [µM]	IC50 [4] [µM]	Compound	IC50 [1] [µM]	IC50 [2] [µM]	IC50 [6] [µM]	IC50 [8] [µM]	further results
–	–	CC(C)/C=C/C(=O)Nc1ccc(-c2cc3c(Nc4ccc(Oc5cccc(C(F)(F)F)c5)c(Cl)c4)ncnc3s2)cc1	0.23	> 20	–	–	–
–	–	O=[N+]([O-])c1ccc(-c2cc3c(Nc4ccc5c(cnn5Cc5ccccc5)c4)ncnc3s2)cc1	> 20	> 20	–	–	–
–	–	O=[N+]([O-])c1ccc(-c2cc3c(NCc4ccccc4)ncnc3s2)cc1	4.87	> 20	–	–	–
0.112	37.1	O=C(Nc1ccc(-c2cc3c(Nc4ccc(Oc5cccc(C(F)(F)F)c5)c(Cl)c4)ncnc3s2)cc1)NC1CC1	2.34	3.83	–	–	–
0.0477	0.879	CC(=O)Nc1ccc(-c2cc3c(Nc4ccc(Oc5cccc(C(F)(F)F)c5)c(Cl)c4)ncnc3s2)cc1	10.5	10.5	4.7	12.7	inhibition [5]: Active; inhibition [7]: Active; inhibition [9]: Active
–	–	CCOC(=O)Nc1ccc(-c2cc3c(Nc4ccc(Oc5cccc(C(F)(F)F)c5)c(Cl)c4)ncnc3s2)cc1	17	> 20	–	–	–
–	–	O=[N+]([O-])c1ccc(-c2cc3c(Nc4ccc(Oc5cccc(C(F)(F)F)c5)c(Cl)c4)ncnc3s2)cc1	1.72	3.65	–	–	–
0.0214	1.5	Nc1ccc(-c2cc3c(Nc4ccc(Oc5cccc(C(F)(F)F)c5)c(Cl)c4)ncnc3s2)cc1	11.4	5.85	6	13.9	inhibition [10]: Dose-dependent effect; inhibition [11]: Active; inhibition [12]: Active; inhibition [13]: Active
–	19.2	CS(=O)(=O)Nc1ccc(-c2cc3c(Nc4ccc(Oc5cccc(C(F)(F)F)c5)c(Cl)c4)ncnc3s2)cc1	5.25	9.86	–	–	–
–	–	O=C(O)/C=C\C(=O)Nc1ccc(-c2cc3c(Nc4ccc(Oc5cccc(C(F)(F)F)c5)c(Cl)c4)ncnc3s2)cc1	> 20	> 20	–	–	–
–	–	Nc1ccc(-c2cc3c(NCc4ccccc4)ncnc3s2)cc1	> 20	> 20	–	–	–
0.0917	1.2	O=C(NCCN1CCOCC1)Nc1ccc(-c2cc3c(Nc4ccc(Oc5cccc(C(F)(F)F)c5)c(Cl)c4)ncnc3s2)cc1	1.45	3.5	4.83	4.2	inhibition [14]: Dose-dependent effect; inhibition [15]: Active; inhibition [16]: Active; Activity [17]: Active; Activity [18]: Dose-dependent effect; inhibition [19]: Active; inhibition [10]: Dose-dependent effect; inhibition [20]: Active; Activity [21]: Active; inhibition [22]: Dose-dependent effect; inhibition [23]: Active; inhibition [24]: Active; inhibition [25]: Dose-dependent effect; inhibition [26]: Active
–	–	CS(=O)(=O)CCNCc1ccc(-c2ccc3ncnc(Nc4ccc(OCc5cccc(F)c5)c(Cl)c4)c3c2)o1	1.69	13.7	0.17	11.5	–
